# Compounds with a hit are over-represented: about 3.1% of the library has one in this group of screens.
# T cruzi inh – T. cruzi replication inhibition; T. cruzi beta-gal in NIH3T3, luminescence, 90 h; inhibition, % (test concentration not listed); 300,000 tested, 1.4% active;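 active = mean inhibition across valid replicates above about 55%, limit read from the data; inconclusive = mean below that limit but half or more replicates reach it; inactive = mean below it, under half of replicates reach it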;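 also: signal also drops with host cell toxicity which is not excluded here; 0% = plate median of DMSO wells and 100% = zero luminescence signal; higher percent means less beta-gal luminescence so fewer parasites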
#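 System: NIH/3T3 fibroblasts plus reporter T. cruzi. Medium: DMEM plus 2% FBS. Probe or stimulus: 5000 reporter trypomastigotes per well. Compound: single 50 nL compound addition per well in DMSO. Incubation: co-culture of at least 90 h after 3 h attachment. Detection: GalScreen β-gal luminescence, detergent lysis, 60 min. Evaluation: parasite load inhibition, %.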
# HIF activator – HIF pathway transcriptional activation; activation, % at 7.5 µM (by protocol); 300,000 tested, 0.32% active; U2OS HRE-luciferase reporter, luminescence; normalized: DMSO 0%, desferrioxamine 100%;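 active = mean activation of at least 10% of the iron chelator positive control signal, with at least half of replicates also reaching 10%; inconclusive = mean and replicate majority disagree about reaching 10%; inactive = mean and most replicates under 10%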
# Beta cell apopt – beta cell apoptosis inhibition; INS-1E cytokine-induced death, ATP luminescence, 48 h; percent of positive-control rescue, neutral wells zero; protection from apoptosis, % (no concentration beside the values); 300,000 tested, 0.8% active; AID 435005;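 active = Every replicate reaches about 75%, or at least half do and their mean reaches it too, limit read from the data; inconclusive = At least half of replicates reach the limit but their mean does not; inactive = Under half of replicates reach the limit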;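 also: 0% = cytokine-treated negative control wells and 100% = positive control rescue; higher means more ATP so stronger rescue from cytokine killing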
# CSC inhib – blocks cancer stem cells. cancer stem cell-like cells viability, luminescence. inhibition, % at 7.5 µM. 300,000 tested, 1.1% active. AID 2717; in the data active = inhibition above about 75%; inconclusive = no clear call, values can overlap the other calls; tested in HMLE shEcad cells
# PolyA inhibitor – inhibitors of polyadenylation in S. cerevisiae; activity score, % at 12 µM; S. cerevisiae SKY197-pL101 polyadenylation reporter, beta-gal luminescence; efflux-impaired pdr1/pdr3 knockout yeast; score 100 = 6 SD above DMSO; 300,000 tested, 0.02% active; AID 1875;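 active = lowest replicate activity score at least 50, where 100 means six control SD above control mean; inconclusive = lowest score under 50 but half or more replicates reach 50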;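 also: yeast exposed to compound for 9 h at 30 °C; higher score means more reporter readthrough which indicates perturbed polyadenylation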
# Calb FLC – affects C. albicans growth with fluconazole; 300,000 tested, 0.57% active; growth inhibition, % (concentration not given with the values); C. albicans CaCi-2 + fluconazole, Alamar Blue growth, 48 h;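 active = growth inhibition above about 58% in most replicates, limit read from the data, passing the limit was not always enough; inconclusive = exactly half the replicates above a set limit; inactive = most replicates below a set limit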;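 also: all wells also contain fluconazole at 8 µg/ml as a sub-toxic cotreatment; 0% = median of DMSO wells and 100% = median of geldanamycin control wells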
# * marks the source's active call; other numbers are inactive results; ? = inconclusive; nt = no result given; + = active, no number.
SMILES,T cruzi inh,HIF activator,Beta cell apopt,CSC inhib,PolyA inhibitor,Calb FLC
CCN(c1ccccc1)S(=O)(=O)c1ccc(C(=O)Nc2ccncc2)cc1,48,0,-9,-14,-7,-11
COc1ccc(C(=O)C2CCCN(Cc3cnc(N4CCOCC4)s3)C2)c(OC)c1 (stereo not drawn),61*,0,-8,-12,15,3
Cc1cccc(OCCCC(=O)Nc2nc3ccccc3[nH]2)c1,-41,-1,13,84*,-10,12
CC(=O)N/N=C\c1ccccc1OC/C=C/c1ccccc1,-15,5,3,26,20,1
CC(=O)c1sc(NC(=O)CCS(=O)(=O)c2ccccc2)nc1C,20,1,-39,-9,-3,86*
COC(=O)c1ccc(COc2ccc(/C=N/NC(N)=S)cc2)o1,55*,0,1,5,5,46
O=[N+]([O-])c1nn(-c2ccc3c(c2)OCCO3)n(O)c1=NC1CCCCCC1,59*,0,27,nt,-6,16
O=C(Cn1cnc(S(=O)(=O)N2CCCC2)c1)Nc1cccc(F)c1,13,0,-4,-4,1,-1
CCN1CCN(c2ccc(S(=O)(=O)N3CCCCC3)cc2NC(=O)c2cccc(OC(F)F)c2)CC1,47,0,2,3,-16,-4
CCCCN(CC)CCNC(=O)c1cc2c(=O)n(C)c3ccccc3c2s1,61*,-34,12,18,3,13
Cc1ccccc1-n1c(=O)n(Cc2ccc(C(=O)O)cc2)c(=O)c2[nH]cnc21,-13,37*,-5,-9,9,-2
COC(=O)N/N=C/c1ccc(-c2cc(Cl)cc(Cl)c2)o1,25,0,-2,1,-10,79*
CCOC(=O)N1C(=O)[C@](c2ccc(Cl)cc2)(C(C)C)N1C(=O)OCC,-25,3,11,17,-8,-15
COc1ccc2no[n+]([O-])c2c1,-9,0,-3,-7,73*,5
CC1CCN(S(=O)(=O)c2ccc(NC(=O)CN3CCN(C)CC3)cc2)CC1,59*,0,-2,26,18,11
CN(C)CCc1cc2c(c3c1ccc1ccccc13)OCO2,34,1,57,44,59*,-16
COc1cccc(N2CCN(Cc3nc4scc(-c5ccccc5)c4c(=O)[nH]3)CC2)c1,-4,3,-4,82*,-8,-92
Cc1ccc(S(=O)(=O)N2CCN(C(=O)COC(=O)CSc3cc(C)ccc3C)CC2)c(C)c1,nt,nt,-15,nt,nt,nt
CCOC(=O)Cc1csc(NC(=O)c2cc(=O)c3ccccc3o2)n1,-14,0,3,3,5,6
COc1ccccc1N1CCN(C(=O)c2ccc3c(=O)n4c(nc3c2)CCCCC4)CC1,nt,nt,1,25,nt,nt
COc1ccc(CNC(=O)COC(=O)c2ccc(S(=O)(=O)NCc3ccco3)cc2)cc1,nt,nt,4,15,nt,nt
COc1ccc(O)c(/C=N/Nc2nc3ccccc3[nH]2)c1,-16,1,nt,-4,-3,4
CCc1ccc2oc(C(=O)NCC(c3ccc(OC)cc3)N3CCCCC3)c(C)c2c1 (stereo not drawn),28,-1,16,85*,9,3
COc1ccccc1C/C(N)=N/O,-11,204*,-10,-8,9,1
OCCN1CCN(Cc2cc(Cl)c3cccnc3c2O)CC1,-11,2,3,23,-61,103*
Cc1cc(Nc2ccccc2Cl)nc(-c2ccccc2O)n1,17,-6,14,51,-30,20
OCCCNc1c2ccccc2nc2ccccc12,70*,16*,109*,32,-26,2
O=C(NCc1nc2ccccc2[nH]1)C1=C[C@H](C2CCCCC2)C[C@H](OCc2ccc(CO)cc2)O1,38,0,3,21,8,-3
O=C(NNC(=O)c1ccccc1OCc1ccccc1Cl)c1csc(N2CCOCC2)n1,38,0,24,nt,-22,9
Cc1ccc(NC(=O)C2CCN(S(=O)(=O)c3ccc4c(c3)NC(=O)C(C)S4)CC2)cc1Cl (stereo not drawn),19,0,107*,32,-1,19

# Source: PubChem BioAssay (Broad Institute)
